Test system: porcine parvovirus (PPV)
Assay: PPV removal by peptide-resin columns from 7.5% human blood plasma
Format: binding, porcine parvovirus (PPV) NADL-2 strain
Conditions: Figure 3B
Outline: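 Peptides on resin at 0.10 mmol/g dry resin with a four-unit ethylene oxide spacer; 0.5 ml settled resin in PBS per column; acetylated control. About 5 log₁₀ (MTT/ml) PPV was pumped at 0.1 ml/min. Fractions of 0.5 ml (one column volume) were titered by MTT assay on PK-13 cells. Clearance over five column volumes was expressed relative to a reference trimer ligand (100%). Duplicates.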

## YKLKYY
  PPV clearance of the first five column volumes, ranking among ligands: highest virus clearance

— publication PMC4083586 (Biotechnology journal, 2011)
